A selection: hits, their analogues and other compounds. The true share with any hit is near 0.99%.
NPR2 activator: GC-B (human) receptor activation; P20594; HEK293-GC-B cells, CNP EC30, cGMP TR-FRET; 0% at EC30 CNP, 100% saturating CNP; activation, % at 10 µM; hit rate 0.11% among 370,000; AID 1920062;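 active = activation at 10 µM reaching about 35% in either raw or pattern-adjusted values, limit read from the data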
CaV13 ICDI inh: Disruptors of the CACNA1D IQ motif to Ca2+-dependent inactivation inhibitor domain association, primary screening, Förster resonance energy transfer in intact living …; HEK cells, CFP/YFP FRET ICDI-IQ, plate reader, 10 min; percent FRET-ratio fall versus neutral wells; hit rate 0.098% among 340,000; inhibition, % at 12.3 µM; AID 743397;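 active = mean replicate inhibition of at least 30% and at least 1% of replicates passing that level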
GC-A act: GC-A (human) enzyme activation; P16066; HEK293 GC-A cells, cGMP TR-FRET, EC30 ANP; 0% at EC30 ANP, 100% saturating ANP; activation, % at 10 µM; hit rate 0.14% among 370,000; in the data active = activation above about 40%
CASP6 VEID inh: caspase-6 (human) enzyme inhibition. inhibition, % at 12.5 µM. hit rate 0.53% among 350,000. P55212. purified caspase-6, Z-VEID-R110 cleavage fluorescence;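 active = mean inhibition across replicates at least about 35%, with every replicate also reaching that limit, limit read from the data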
Target sequence (P55212 24-179 limits assumed): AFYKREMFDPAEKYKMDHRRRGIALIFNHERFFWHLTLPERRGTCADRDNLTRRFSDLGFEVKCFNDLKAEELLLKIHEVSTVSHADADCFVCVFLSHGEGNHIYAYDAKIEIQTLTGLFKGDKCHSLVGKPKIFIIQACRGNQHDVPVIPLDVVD
Target sequence (P55212 194-293 limits assumed): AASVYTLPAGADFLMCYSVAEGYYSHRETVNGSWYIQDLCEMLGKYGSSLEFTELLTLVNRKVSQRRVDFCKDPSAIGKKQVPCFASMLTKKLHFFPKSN
NSD2 inh: inhibitors of human histone methyltransferase NSD2; O96028; NSD2 peptide methylation, AlphaScreen, 120 min; inhibition, % at 12.5 µM; hit rate 0.54% among 310,000; AID 743445; in the data active = inhibition above about 50%
FN deposit inh: fibronectin deposition inhibition. AH1F fibroblasts, Alexa488-fibronectin deposition fluorescence, overnight. inhibition, % at 12.6 µM. hit rate 0.086% among 350,000. AID 743247;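 active = mean inhibition across replicates of 30% or more, regardless of how many single replicates reach that level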
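Assay system: AH1F fibroblasts / Quantity: 10000 cells per well / Medium: DMEM plus 2% serum, read in PBS / Reagent: labelled fibronectin 24 nM / Dosing: single dose, pinned / Times: 1 h cell attachment, overnight exposure to compound and label / Signal: fluorescence, ex 485 nm, em 525 nm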
Each line names hits and unclear results; the compound was inactive in the other large screens.

CN1CCN(C(=O)C[C@H]2C[C@@H]3c4cc(NC(=O)Cc5ccncc5)ccc4O[C@@H]3[C@H](CO)O2)CC1	none (no result: NPR2 activator, CaV13 ICDI inh, GC-A act, NSD2 inh, FN deposit inh)
C[C@H](CO)N1C[C@H](C)[C@H](CN(C)S(=O)(=O)c2ccc(Cl)cc2)Oc2ccc(NC(=O)Nc3cccc4ccccc34)cc2C1=O	none (no result: NPR2 activator, CaV13 ICDI inh, GC-A act, NSD2 inh, FN deposit inh)
COCC(=O)Nc1ccc2c(c1)OC[C@H](C)N(CC1CC1)C[C@H](C)[C@H](OC)CN(C)C2=O	none (no result: NPR2 activator, CaV13 ICDI inh, GC-A act, CASP6 VEID inh, NSD2 inh)
CC1(C)CC[C@]2(C(=O)O)CC[C@]3(C)C(=CC[C@@H]4[C@@]5(C)CC[C@H](O[C@@H]6O[C@H](C(=O)O)[C@@H](O)[C@H](O[C@@H]7OC[C@H](O)[C@H](O)[C@H]7O)[C@H]6O)C(C)(C)[C@@H]5CC[C@]43C)[C@@H]2C1	FN deposit inh 51 (no result: NSD2 inh)
CC(C)OCCCNC(=O)CN1C(=O)COc2ccc(S(=O)(=O)N3CCCCCC3)cc21	CASP6 VEID inh 36.8 (no result: NSD2 inh)
O=C(NCc1ccccc1)c1ccc(-c2cn[nH]c2)c2ccoc12	FN deposit inh 35
O=C(/C=C/c1ccc(O)cc1)c1ccc(NC2=C(N3CCCCC3)C(=O)c3ccccc3C2=O)cc1	none (no result: FN deposit inh)
O=C1C(N2CCOCC2)=C(n2nnc3ccccc32)C(=O)c2ccccc21	NSD2 inh 117 (no result: CASP6 VEID inh)
CNC(=O)C[C@@H]1CC[C@H]2[C@@H](COc3ccc(NC(=O)Nc4ccc(C)cc4)cc3C(=O)N2C)O1	none (no result: NPR2 activator, CaV13 ICDI inh, GC-A act, NSD2 inh)
CN=C(Nc1cccnc1)c1cccc(C(F)(F)F)c1	CASP6 VEID inh 65
Cc1cccc(-c2n[nH]c(=S)n2/N=C/C=C/c2ccco2)c1	none
O=C(Nc1sc2c(c1-c1nc3ccccc3s1)CCNC2)C(F)F	none (no result: CaV13 ICDI inh, CASP6 VEID inh, NSD2 inh, FN deposit inh)
O=C(CN1C(=O)NC2(CCOc3ccccc32)C1=O)c1ccc(Cl)cc1 (stereo unspecified)	CASP6 VEID inh 78
C[C@@H]1CN([C@@H](C)CO)C(=O)c2cc(C#CC3(O)CCCC3)cnc2O[C@@H]1CN(C)C	none (no result: NPR2 activator, CaV13 ICDI inh, GC-A act, NSD2 inh)
O=C(NCc1ccc(F)cc1)[C@H]1[C@H](CO)[C@H]2Cn3c(cccc3=O)[C@H]2N1CC1CC1	none (no result: NPR2 activator, CaV13 ICDI inh, GC-A act, NSD2 inh, FN deposit inh)
C/C=C/c1ccc2c(c1)O[C@@H](CN(C)Cc1ccncc1)[C@@H](C)CN([C@H](C)CO)S2(=O)=O	none (no result: NPR2 activator, CaV13 ICDI inh, GC-A act, NSD2 inh)
O=C1C(Cl)=C(NCCc2ccccc2)C(=O)N1CCc1ccccc1	none (no result: CASP6 VEID inh)
S=c1[nH]nc(-c2ccncc2)n1/N=C/C=C/c1ccco1	CASP6 VEID inh 51
O=C(O)c1cccc(-n2cccc2/C=C2\SC(=O)N(Cc3ccccc3F)C2=O)c1	CASP6 VEID inh 85.9
Cc1cccn2c(=O)c3cc(C(=O)NCCN4CCOCC4)c(=N)n(CCc4ccccc4)c3nc12	CaV13 ICDI inh 34 (no result: CASP6 VEID inh, NSD2 inh, FN deposit inh)
CC[C@H](C)/C=C(C)/C=C/c1cc2c(cn1)C(=O)[C@@](C)(OC(C)=O)C(O)=C2Cl	CASP6 VEID inh 51 (no result: CaV13 ICDI inh, NSD2 inh, FN deposit inh)
Cc1ccc(NC(=O)CCCCCC2NC(=O)NC2C)cc1 (stereo unspecified)	NSD2 inh 136 (no result: FN deposit inh)
Cn1c(=Nc2ccccc2)sc2ccccc21	none (no result: FN deposit inh)
O=C(CSc1nccn1-c1ccccc1)NCc1ccc(F)cc1	none
CC1=CC(=O)C(C2CCCCC2)=C/C1=N\OS(=O)(=O)c1ccccc1	none (no result: CaV13 ICDI inh, CASP6 VEID inh, NSD2 inh, FN deposit inh)
O=C(N/N=C/c1cc(Br)c(Br)o1)C(O)c1ccccc1 (stereo unspecified)	CASP6 VEID inh 40.1
CC1(C)CC[C@]2(C(=O)O[C@@H]3O[C@H](CO)[C@@H](O)[C@H](O)[C@H]3O)CC[C@]3(C)C(=CCC4[C@@]5(C)CC[C@H](O[C@@H]6O[C@H](C(=O)O)[C@@H](O[C@H]7OC[C@@H](O)[C@@H](O)[C@@H]7O)[C@H](O)[C@H]6O)C(C)(C)C5CC[C@]43C)[C@@H]2C1 (stereo partly specified)	none (no result: NSD2 inh)

Bioassay records deposited in PubChem BioAssay by several laboratories.
